According to ChEMBL document CHEMBL3045225, “Vapor-phase toxicity of Derris scandens Benth.-derived constituents against four stored-product pests” (2011):
≈ marks a conversion by molar mass, not a printed value. Calls of active or inactive are those of the source. No cut-off for these calls is given here.

What was measured:
Callosobruchus chinensis [1] = assay: Insecticidal activity against 3 to 8 days old Callosobruchus chinensis assessed as mortality at 1 ug/mL measured after 24 hr by fumigation assay; type: functional
How it was run: (§1)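 Adults from Directorate of Maize Research lab cultures, 20 per sealed 100 mL PVC container. Acetone solutions (0.1-1.0 μg/mL) applied to filter paper, air-dried 5 min, fixed inside lid; acetone-only controls. Held at 28 ± 2 °C, 65 ± 5% RH. Death confirmed by paintbrush probing; counted every 24 h to 72 h. Five replicates per treatment; three runs on different dates.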

Tribolium castaneum [2] = assay: Insecticidal activity against 3 to 8 days old Tribolium castaneum (red flour beetle) assessed as mortality at 0.2 ug/mL measured within 24 hr by fumigation assay; type: functional, organism-based; how it was run: as §1
Tribolium castaneum [3] = assay: Insecticidal activity against 3 to 8 days old Tribolium castaneum (red flour beetle) assessed as mortality measured after 24 hr by fumigation assay; type: functional; how it was run: as §1
Tribolium castaneum [4] = assay: Insecticidal activity against 3 to 8 days old Tribolium castaneum (red flour beetle) assessed as mortality at 1 ug/mL measured after 72 hr by fumigation assay; type: functional; how it was run: as §1
Tribolium castaneum [5] = assay: Insecticidal activity against 3 to 8 days old Tribolium castaneum (red flour beetle) assessed as mortality at 1 ug/mL measured after 24 hr by fumigation assay; type: functional; how it was run: as §1
Rhyzopertha dominica [6] = assay: Insecticidal activity against 3 to 8 days old Rhyzopertha dominica assessed as mortality measured after 24 hr by fumigation assay; type: functional; how it was run: as §1
Rhyzopertha dominica [7] = assay: Insecticidal activity against 3 to 8 days old Rhyzopertha dominica assessed as mortality at 1 ug/mL measured after 72 hr by fumigation assay; type: functional; how it was run: as §1
Rhyzopertha dominica [8] = assay: Insecticidal activity against 3 to 8 days old Rhyzopertha dominica assessed as mortality at 1 ug/mL measured after 24 hr by fumigation assay; type: functional; how it was run: as §1
Sitophilus oryzae [9] = assay: Insecticidal activity against 3 to 8 days old Sitophilus oryzae (rice weevil) assessed as mortality measured after 72 hr by fumigation assay; type: functional; how it was run: as §1
Sitophilus oryzae [10] = assay: Insecticidal activity against 3 to 8 days old Sitophilus oryzae (rice weevil) assessed as mortality at 1 ug/mL measured after 72 hr by fumigation assay; type: functional; how it was run: as §1
Sitophilus oryzae [11] = assay: Insecticidal activity against 3 to 8 days old Sitophilus oryzae (rice weevil) assessed as mortality at 1 ug/mL measured after 24 hr by fumigation assay; type: functional; how it was run: as §1
Callosobruchus chinensis [12] = assay: Insecticidal activity against 3 to 8 days old Callosobruchus chinensis assessed as mortality measured after 72 hr by fumigation assay; type: functional; how it was run: as §1
Callosobruchus chinensis [13] = assay: Insecticidal activity against 3 to 8 days old Callosobruchus chinensis assessed as mortality at 1 ug/mL measured after 72 hr by fumigation assay; type: functional; how it was run: as §1
Callosobruchus chinensis [14] = assay: Insecticidal activity against 3 to 8 days old Callosobruchus chinensis assessed as mortality at 1 ug/mL measured after 48 hr by fumigation assay; type: functional; how it was run: as §1
Tribolium castaneum [15] = assay: Insecticidal activity against 3 to 8 days old Tribolium castaneum (red flour beetle) assessed as mortality at 1 ug/mL measured after 48/ hr by fumigation assay; type: functional; how it was run: as §1
Rhyzopertha dominica [16] = assay: Insecticidal activity against 3 to 8 days old Rhyzopertha dominica assessed as mortality at 1 ug/mL measured after 48 hr by fumigation assay; type: functional; how it was run: as §1
Sitophilus oryzae [17] = assay: Insecticidal activity against 3 to 8 days old Sitophilus oryzae (rice weevil) assessed as mortality at 1 ug/mL measured after 48 hr by fumigation assay; type: functional; how it was run: as §1

SMILES | mortality at 1 µg/mL (Callosobruchus chinensis [1]) | Activity (Tribolium castaneum [2]) | LC50 (Tribolium castaneum [3]) | mortality at 1 µg/mL (Tribolium castaneum [4]) | mortality at 1 µg/mL (Tribolium castaneum [5]) | LC50 (Rhyzopertha dominica [6]) | mortality at 1 µg/mL (Rhyzopertha dominica [7]) | mortality at 1 µg/mL (Rhyzopertha dominica [8]) | LC50 (Sitophilus oryzae [9]) | mortality at 1 µg/mL (Sitophilus oryzae [10]) | mortality at 1 µg/mL (Sitophilus oryzae [11]) | LC50 (Callosobruchus chinensis [12]) | mortality at 1 µg/mL (Callosobruchus chinensis [13]) | mortality at 1 µg/mL (Callosobruchus chinensis [14]) | mortality at 1 µg/mL (Tribolium castaneum [15]) | mortality at 1 µg/mL (Rhyzopertha dominica [16]) | mortality at 1 µg/mL (Sitophilus oryzae [17])
O=c1c(-c2ccc(O)cc2)coc2cc(O)cc(O)c12 [GENISTEIN] | 100% | Active | 0.18 µg/mL (≈ 0.666 µM) | 100% | 100% | 0.28 µg/mL (≈ 1.04 µM) | 100% | 100% | 0.31 µg/mL (≈ 1.15 µM) | 100% | 100% | 0.17 µg/mL (≈ 0.629 µM) | 100% | – | – | – | –
CC(C)=CCc1c2c(c(O)c3c(=O)cc(-c4ccc(O)cc4)oc13)C=CC(C)(C)O2 [LAXIFOLIN] | 88.8% | – | 0.34 µg/mL (≈ 0.841 µM) | 100% | 92.3% | 0.34 µg/mL (≈ 0.841 µM) | 92% | 89.3% | 0.2 µg/mL (≈ 0.494 µM) | 100% | 100% | 0.39 µg/mL (≈ 0.964 µM) | 96.4% | 93.2% | 94.6% | 90.8% | –
CC(C)=CCc1cc(-c2coc3cc(O)c(CC=C(C)C)c(O)c3c2=O)ccc1O [LUPALBIGENIN] | 100% | – | 0.38 µg/mL (≈ 0.935 µM) | 91% | 85.4% | 0.29 µg/mL (≈ 0.713 µM) | 100% | 93.4% | 0.26 µg/mL (≈ 0.64 µM) | 100% | 100% | 0.23 µg/mL (≈ 0.566 µM) | 100% | – | 88.4% | 94.6% | –
CC(C)=CCc1c2c(c3occ(-c4ccc(O)cc4)c(=O)c3c1O)C=CC(C)(C)O2 [OSAJIN] | 100% | Active | 0.26 µg/mL (≈ 0.643 µM) | 100% | 100% | 0.32 µg/mL (≈ 0.791 µM) | 100% | 100% | 0.28 µg/mL (≈ 0.692 µM) | 100% | 100% | 0.29 µg/mL (≈ 0.717 µM) | 100% | – | – | – | –
COc1ccc(-c2c(O)c3c(OC)c(CC=C(C)C)c4c(c3oc2=O)C=CC(C)(C)O4)cc1 [SCANDENIN A] | 79% | – | 0.82 µg/mL (≈ 1.83 µM) | 63.8% | 58.2% | 0.82 µg/mL (≈ 1.83 µM) | 67.8% | 60.6% | 0.76 µg/mL (≈ 1.69 µM) | 75.6% | 69.4% | 0.43 µg/mL (≈ 0.959 µM) | 83% | 81.4% | 60.8% | 64.2% | 72%
COc1c(CC=C(C)C)c2c(c3oc(=O)c(-c4ccc(O)cc4)c(O)c13)C=CC(C)(C)O2 [SCANDENIN] | 49.5% | – | > 1 µg/mL | 32.2% | 24.7% | 0.74 µg/mL (≈ 1.7 µM) | 78.2% | 72.3% | 0.45 µg/mL (≈ 1.04 µM) | 85.4% | 82% | 0.9 µg/mL (≈ 2.07 µM) | 58.2% | 56% | 29.6% | 75.8% | 83.6%
COc1c(CC=C(C)C)c2c(c3occ(-c4ccc(O)cc4)c(=O)c13)C=CC(C)(C)O2 [SCANDINONE] | 100% | Active | 0.2 µg/mL (≈ 0.478 µM) | 100% | 100% | 0.33 µg/mL (≈ 0.789 µM) | 100% | 100% | 0.24 µg/mL (≈ 0.573 µM) | 100% | 100% | 0.31 µg/mL (≈ 0.741 µM) | 100% | – | – | – | –
C[C@@H]1O[C@@H](OC[C@H]2O[C@@H](Oc3cc(O)c4c(=O)c(-c5ccc(O)cc5)coc4c3)[C@H](O)[C@@H](O)[C@@H]2O)[C@H](O)[C@H](O)[C@H]1O [SPHAEROBIOSIDE] | 100% | Active | 0.2 µg/mL (≈ 0.346 µM) | 100% | 100% | 0.27 µg/mL (≈ 0.467 µM) | 100% | 100% | 0.18 µg/mL (≈ 0.311 µM) | 100% | 100% | 0.21 µg/mL (≈ 0.363 µM) | 100% | – | – | – | –
CC(C)=CCc1c2c(c(O)c3c(=O)c(-c4ccc(O)cc4)coc13)C=CC(C)(C)O2 [WARANGALONE] | 27.9% | – | > 1 µg/mL | 37.2% | 30.7% | > 1 µg/mL | 21.8% | 15.8% | 0.84 µg/mL (≈ 2.08 µM) | 63.4% | 50.1% | > 1 µg/mL | 31.4% | 29.1% | 32.8% | 18.6% | 60%
